Bioassay records as filed in PubChem BioAssay.
Shown are actives, neighbours in structure and some others; about 2.2% of the full set was active somewhere.
rCAG binder – binds r(CAG) RNA repeats; inhibition, % at 3 µM; AID 651821; actives 1.3% (n = 370,000); r(CAG) RNA repeat, TO-PRO-1 dye displacement fluorescence;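 active = inhibition above the plate cutoff, the mean of all test compounds on that plate plus 3 SD, cut at about 35% in these data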;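 also: 0% = DMSO alone and 100% = 100 µM mitoxantrone as full dye displacement; higher means more dye released from RNA so lower well fluorescence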
ASAP1 GAP inh – inhibitors of human ASAP1 ArfGAP activity | actives 0.19% (n = 360,000) | inhibition, % at 16.5 µM | AID 624377 | Q9ULH1 | ASAP1-stimulated ARF1 GTP hydrolysis, GDP FP detection; in the data active = inhibition above about 25%;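 also: 0% = vehicle with enzyme and substrate and 100% = no enzyme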
Target sequence (Q9ULH1 325-724 limits assumed): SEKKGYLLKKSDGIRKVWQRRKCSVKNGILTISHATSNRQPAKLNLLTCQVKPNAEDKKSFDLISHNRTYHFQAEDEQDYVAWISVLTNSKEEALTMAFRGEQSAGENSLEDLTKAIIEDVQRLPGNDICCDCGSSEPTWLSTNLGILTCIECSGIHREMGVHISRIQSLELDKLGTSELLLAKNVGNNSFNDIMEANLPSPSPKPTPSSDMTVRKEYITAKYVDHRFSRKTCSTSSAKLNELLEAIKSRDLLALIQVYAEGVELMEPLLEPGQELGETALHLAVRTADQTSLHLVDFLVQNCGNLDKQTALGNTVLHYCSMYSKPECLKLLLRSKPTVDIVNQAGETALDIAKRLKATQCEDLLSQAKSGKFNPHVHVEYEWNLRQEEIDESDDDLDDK
ARFGAP1 inhibitor – inhibits rat ARF GTPase activating protein 1; Q62848; Arfgap1-stimulated ARF1 GTP hydrolysis, GDP FP detection; inhibition, % at 16.5 µM; actives 0.26% (n = 360,000);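 active = inhibition above a per-plate limit, mean inhibition of low control wells plus 3 SD, cut at about 25% in these data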;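 also: 0% = DMSO wells with enzyme and 100% = wells lacking Arfgap1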
Target sequence (Q62848 1-136 limits assumed): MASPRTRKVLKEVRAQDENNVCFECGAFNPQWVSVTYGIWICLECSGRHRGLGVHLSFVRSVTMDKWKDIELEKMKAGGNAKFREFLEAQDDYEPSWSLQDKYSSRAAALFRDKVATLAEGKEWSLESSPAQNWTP
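System: truncated rat Arfgap1 GAP domain / Benchmarks: high control wells lacking Arfgap1, low control full reaction with DMSO / Times: compound-enzyme preincubation 20 min, reaction 120 min, detection 60 min, 25 °C / Repeats: one replicate per compound / Also added: human ARF1(Δ1-17)-GTP substrate / Measured by: Tracer-displacement fluorescence polarization with EDTA stop, 620/688 nm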
NadD inh – inhibitors of Staphylococcus aureus NadD. inhibition, % at 20 µM. AID 602399. purified NadD enzyme, colorimetric absorbance read-out. actives 0.78% (n = 360,000); in the data active = inhibition above about 26%
rCAG bind conf – r(CAG) RNA repeat binding, confirmation; shares compounds with rCAG binder; TO-PRO-1 dye displacement fluorescence; inhibition, % at 3 µM; actives 70% (n = 4,300); AID 652065;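 active = inhibition above a per-plate cutoff, the mean inhibition of sample wells plus 3 SD, cut at about 35% in these data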;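 also: loss of TO-PRO-1 fluorescence as compound displaces dye from 1x1 AA loop RNA; 0% = DMSO only wells and 100% = 100 µM mitoxantrone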
DNA CAG counter – counter-screen for rCAG RNA binders: DNA CAG dye complex inhibitors. inhibition, % at 3 µM. actives 94% (n = 4,300). shares compounds with rCAG binder. d(CAG) DNA oligo TO-PRO-1 dye displacement, fluorescence;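 active = inhibition above its plate's cutoff, the mean test-well inhibition plus 3 SD, cut at about 4.8% in these data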;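 also: 0% = DNA dye mix with DMSO and 100% = 100 µM mitoxantrone; hits displace the dye from DNA and so lower well fluorescence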
DNA CAG DR – DNA CAG dye complex inhibition, dose response counter-screen; shares compounds with rCAG binder; DNA CAG/GTC duplex TO-PRO-1 dye displacement fluorescence; IC50, µM; actives 20% (n = 250); AID 686960; in the data active = IC50 below about 10 µM
* = called active by the depositor; i = inactive; . = no result shown.

SMILES | rCAG binder | ASAP1 GAP inh | ARFGAP1 inhibitor | NadD inh | rCAG bind conf | DNA CAG counter | others
CCOC(=O)c1ccc(NC(=O)c2c(NC(=O)CCC(=O)O)sc3c2CCCCC3)cc1 | 43* | 5 | 5 | 6 | 34 | 10*
Fc1cccc(Cc2c(-c3cccc(Br)c3)nc3ccc(Cl)cn23)c1 | 46* | 2 | 3 | 7 | 25 | 5.9*
COc1cccc(Cn2cc(COC(=O)NCCc3c[nH]c4ccccc34)nn2)c1 | 4 | . | . | . | . | .
C/C(CC(=O)N1CCN(C=O)CC1)=N\NC(=O)c1cc2ccccc2cc1O | 53* | 15 | -6 | 6 | 22 | 9.2*
CN(C)CCNc1ncnc2c1ncn2[C@H]1CN(Cc2ccco2)C[C@@H](CO)O1 | . | . | . | 2 | . | .
Cc1cc(=O)[nH]c2cc(O)ccc12 | -4 | 9 | -2 | -2 | . | .
O=C(CSc1nc2c(c(=O)[nH]1)CCCC2)N1CCOCC1 | 0 | . | . | . | . | .
COc1cc(/C=N/NC(=O)C(Cc2c[nH]c3ccccc23)NC(=O)OCC(C)C)cc([N+](=O)[O-])c1O (stereo not drawn) | 57* | 0 | 8 | 24 | 69* | 25*
CN(CC(=O)NCc1ccco1)C(=O)C1CC(=O)N(c2ccc3c(c2)OCCO3)C1 (stereo not drawn) | 7 | 10 | -2 | -1 | . | .
CC1(C2CC2)NC(=O)N(CC(=O)Nc2ccc(OC(F)F)cc2)C1=O (stereo not drawn) | 4 | 1 | -9 | -2 | . | .
CSc1ncccc1C(=O)N1CCC(C)(C(=O)O)C1 (stereo not drawn) | -2 | -10 | -5 | 0 | . | .
CC(NNC(=S)N1CCCCCC1)c1ccc2ccccc2n1 (stereo not drawn) | 1 | -13 | 4 | -5 | . | .
CC(=O)Oc1ccc(C(=O)Nc2ccccc2C(=O)Nc2cccc(C(=O)O)c2)cc1 | 7 | 5 | -2 | -5 | . | .
CCCCNC(=O)c1nc(C2CCN(S(=O)(=O)c3ccccc3C(F)(F)F)CC2)oc1-c1ccccc1 | 6 | 10 | -5 | -6 | . | .
COc1ccc(OCc2nn3c(-c4ccco4)nnc3s2)cc1 | 2 | 3 | -3 | 2 | . | .
O=S1(=O)c2ccc(N3CC[C@@H](O)C3)cc2O[C@H]2CCN1C2 | 8 | . | . | . | . | .
O=[N+]([O-])c1ccc(S(=O)(=O)Nc2nnc(C3CCCCC3)s2)cc1 | 47* | -5 | 5 | 5 | 34 | 8.3*
CCc1ccc(N=C2NC(=O)/C(=C/c3ccc(OCC(=O)O)c(OC)c3)S2)cc1 | 42* | 7 | 13 | 9 | 39* | 12*
O=C(COc1ccccc1C(=O)O)Nc1nc2ccc([N+](=O)[O-])cc2s1 | 40* | -5 | -1 | 3 | 37* | 12*
CN(C)CCN1CCN(C2CN(Cc3cn(Cc4ccccc4)nn3)S(=O)(=O)C2)CC1 (stereo not drawn) | 3 | 8 | -6 | 4 | . | .
CCCCCCCCN1C(=O)[C@H](CC(=O)NCCCC)C[C@@]2(C(=O)OC)CC(C)(C)CC=C12 | 4 | 11 | 8 | . | . | .
CCOc1ccc(NC(=O)c2ccccc2NS(=O)(=O)c2ccc(F)cc2)c([N+](=O)[O-])c1 | 72* | -9 | 4 | 3 | 73* | 36*
CCOc1cc(/C=N/NC(=O)C(N)=O)cc(Br)c1O | 36* | 2 | 4 | 2 | 1 | 0
C/C(=N\N=C(/N)SC1CC(=O)N(c2ccc(Cl)cc2)C1=O)c1cccs1 (stereo not drawn) | 43* | 9 | 3 | 9 | 63* | 24*
CCCCCN(CCCCC)C(=O)C(CCC(=O)O)NC(=O)c1ccc(Cl)c(Cl)c1 (stereo not drawn) | 54* | 10 | -6 | 4 | 52* | 12*
SMILES | rCAG binder | ASAP1 GAP inh | ARFGAP1 inhibitor | NadD inh | rCAG bind conf | DNA CAG counter | others
O=c1[nH]cnc2c1ccn2C1OC(CO)C(O)C1O (stereo not drawn) | 1 | -19 | 12 | 2 | . | .
c1coc(-c2ccc3nncn3c2)c1 | 47* | -7 | -3 | 14 | 46* | 18* | DNA CAG DR=i
Cc1ccc2nc(N/C(=N/S(=O)(=O)c3ccc(F)cc3F)c3ccccc3)sc2c1 | 46* | 8 | -7 | 3 | 48* | 14*
COC1=C(OC)C(=O)C(CCCCCCCCCCO)=C(C)C1=O | -1 | -1 | 3 | -1 | . | .
COc1ccc(C=NNC(=O)c2cc(-c3ccc(C)c(C)c3)n[nH]2)cc1OCc1ccccc1 | 15 | . | . | . | . | .
COc1cc([C@@H]2CC=C(C(=O)O)[C@H](c3ccccc3)N2S(=O)(=O)c2ccc(C)cc2)cc(OC)c1OC | 28 | 5 | -4 | 1 | . | .
Cc1ccc(C(=O)Nc2ccccc2C(=O)O)cc1S(=O)(=O)NCc1ccccc1 | 64* | 2 | -11 | 6 | 50* | 17*
O=C(O)Cn1ccc2cc(S(=O)(=O)N3CCCCC3)ccc21 | 6 | 13 | 5 | -3 | . | .
COC(=O)c1c[nH]n2c(=O)c(Cl)c(C)nc12 | 1 | 6 | 2 | -7 | . | .
Cc1c(C(=O)OCC(=O)N2CC(C)CC(C)C2)oc2ccccc12 (stereo not drawn) | -3 | -3 | 5 | -6 | . | .
O=C(C[C@H]1CC[C@H]2[C@@H](COC[C@@H](O)CN2S(=O)(=O)c2ccc(F)cc2)O1)N[C@@H]1CCN(Cc2ccccc2)C1 | -1 | 7 | 4 | . | . | .
COc1ccc2c(c1)cc(C(=O)N/N=C/c1c(O)c(C(=O)O)cc3ccccc13)n2C | 91* | 19 | 6 | 9 | 89* | 68*
N#Cc1c(N(CCO)CCO)nc(N)c2c(N)nc3c(c12)CC(=O)N3CC1CCCO1 (stereo not drawn) | 35* | 13 | -1 | -18 | 10 | 5.7*
Cc1cccc(C)c1N=Cc1c(O)n(-c2nccs2)c(=O)c2ccccc12 | . | . | . | 6 | . | .
COc1ccc(C2CCC3(CCC(=O)N3CCO)CC2)cc1 (stereo not drawn) | -1 | . | . | . | . | .
O=C(CSc1nc2ccccc2n1Cc1ccccc1Cl)N/N=C/c1ccccc1C(=O)O | 39* | 13 | 6 | 9 | 54* | 16*
O=C(O)CCC(=O)N1CCc2cc(S(=O)(=O)N(CCc3ccccc3)Cc3ccccc3)ccc21 | 63* | -6 | -8 | 21 | 70* | 30* | DNA CAG DR=i
Cc1ccc(S(=O)(=O)Nc2ccccc2-c2ccccc2NS(=O)(=O)c2ccc(C)cc2)cc1 | 74* | -14 | -8 | 3 | 89* | 59*
COc1cc(C2c3c([nH]c(=O)[nH]c3=O)Nc3ccc4ccccc4c32)ccc1O (stereo not drawn) | 43* | -9 | -3 | 4 | 24 | 8.2*
